Data from ChEMBL document CHEMBL1255192, “3-alkylthio-1,2,4-triazine dimers with potent antimalarial activity” (Bioorg Med Chem Lett, 2010).
pEC50: −log10 of the molar value. Values after ≈ are worked out from the molar mass of the structure shown.

How the values were obtained:
[1] = Distribution coefficient log D of the compound at pH 3; format: physicochemical; conditions: octanol/water
How it was run: (§1)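 Log D at each pH was estimated by a chromatographic method.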

[2] = Distribution coefficient log D of the compound at pH 7.4; format: physicochemical; conditions: octanol/water; how it was run: as §1
[3] = tested on: HEK293; experiment: Cytotoxicity against HEK293 cells; format: cell-based; conditions: Homo sapiens
How it was run: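 HEK 293 cell toxicity assay, with puromycin as the control. Read-out is EC50.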

[4] = Solubility of the compound at pH 6.5; format: physicochemical; conditions: buffer
[5] = Solubility of the compound at pH 2; format: physicochemical; conditions: buffer
[6] = Intrinsic clearance in human liver microsomes; format: ADME, Microsome
How it was run: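 Compound was incubated with human liver microsomes. Parent loss and metabolites were followed by LCMS. Concentration versus time was fitted to exponential decay to get the first-order depletion rate constant, which gave in vitro CLint and a predicted hepatic extraction ratio.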

[7] = tested on: Plasmodium falciparum; experiment: Antimalarial activity against Plasmodium falciparum 3D7 infected in human erythrocyte; format: functional, organism-based
How it was run: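 Asexual erythrocytic-stage culture of the P. falciparum 3D7 strain, with chloroquine as the reference control. Read-out is EC50.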

[8] = tested on: Plasmodium falciparum; experiment: Antimalarial activity against Plasmodium falciparum Dd2 infected in human erythrocyte; format: functional, organism-based
How it was run: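 Chloroquine-resistant P. falciparum Dd2 grown at the erythrocytic stage, with chloroquine as the control. EC50 was determined.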

[9] = tested on: L6; experiment: Cytotoxicity against rat L6 cells; format: cell-based

pEC50 [7] | Structure (SMILES) | pEC50 [3] | further results
– | CSc1nncc(-c2cnnc(SC)n2)n1 | 4.17 | logD [1]: 2.4; logD [2]: 2.4; solubility [4]: 14.5 µM (≈ 3.66 µg/mL); solubility [5]: 15.3 µM (≈ 3.86 µg/mL)
– | CCSc1nncc(-c2cnnc(SCC)n2)n1 | 4.08 | –
– | CCCSc1nncc(-c2cnnc(SCCC)n2)n1 | < 3.94 | –
– | CSc1nncc(-c2cnnc(OCCN(C)C)n2)n1 | 4.62 | –
5.80 | CCc1nncc(-c2cnnc(CC)n2)n1 | – | microsomal CLint [6]: 11.7 µL/min/mg; logD [1]: 1.6; logD [2]: 1.6; solubility [4]: 311 µM (≈ 67.3 µg/mL); solubility [5]: 426 µM (≈ 92.1 µg/mL)
– | COc1nncc(-c2cnnc(OC)n2)n1 | 4.44 | –
– | CCCCSc1nncc(-c2cnnc(SCCCC)n2)n1 | < 3.94 | –
6.33 | CN(C)CCSc1nncc(-c2cnnc(SCCN(C)C)n2)n1 | 4.60 | pEC50 [8]: 6.21
7.64 | CCN(CC)CCSc1nncc(-c2cnnc(SC)n2)n1 | 5.05 | pEC50 [8]: 7.92
6.36 | CCN(CC)CCSc1nncc(-c2cnnc(SCCN(CC)CC)n2)n1 | 4.80 | pEC50 [8]: 6.10
– | COc1nncc(-c2cnnc(SC)n2)n1 | 4.74 | pEC50 [9]: 4.48
